Test results reported in ChEMBL document CHEMBL1149694, “5-(3-Cyclopentyl-2-thioxo-2,3-dihydro-1H-benzimidazol-5-yl)-1-methyl-1H-pyrrole-2-carbonitrile: A novel, highly potent, selective, and orally active non-steroidal progesterone receptor agonist” (Bioorg Med Chem, 2007).
Calls of active or inactive are those of the source. The calls are words filed in the database; no cut-off is given here.

Assays:
[1] = molecular target: T1, Progesterone receptor (Homo sapiens) (UniProt P06401); assay: Agonist activity at progesterone receptor expressed in T47D cells relative to progesterone; assay type: functional, cell-based
T1 sequence (whole entry): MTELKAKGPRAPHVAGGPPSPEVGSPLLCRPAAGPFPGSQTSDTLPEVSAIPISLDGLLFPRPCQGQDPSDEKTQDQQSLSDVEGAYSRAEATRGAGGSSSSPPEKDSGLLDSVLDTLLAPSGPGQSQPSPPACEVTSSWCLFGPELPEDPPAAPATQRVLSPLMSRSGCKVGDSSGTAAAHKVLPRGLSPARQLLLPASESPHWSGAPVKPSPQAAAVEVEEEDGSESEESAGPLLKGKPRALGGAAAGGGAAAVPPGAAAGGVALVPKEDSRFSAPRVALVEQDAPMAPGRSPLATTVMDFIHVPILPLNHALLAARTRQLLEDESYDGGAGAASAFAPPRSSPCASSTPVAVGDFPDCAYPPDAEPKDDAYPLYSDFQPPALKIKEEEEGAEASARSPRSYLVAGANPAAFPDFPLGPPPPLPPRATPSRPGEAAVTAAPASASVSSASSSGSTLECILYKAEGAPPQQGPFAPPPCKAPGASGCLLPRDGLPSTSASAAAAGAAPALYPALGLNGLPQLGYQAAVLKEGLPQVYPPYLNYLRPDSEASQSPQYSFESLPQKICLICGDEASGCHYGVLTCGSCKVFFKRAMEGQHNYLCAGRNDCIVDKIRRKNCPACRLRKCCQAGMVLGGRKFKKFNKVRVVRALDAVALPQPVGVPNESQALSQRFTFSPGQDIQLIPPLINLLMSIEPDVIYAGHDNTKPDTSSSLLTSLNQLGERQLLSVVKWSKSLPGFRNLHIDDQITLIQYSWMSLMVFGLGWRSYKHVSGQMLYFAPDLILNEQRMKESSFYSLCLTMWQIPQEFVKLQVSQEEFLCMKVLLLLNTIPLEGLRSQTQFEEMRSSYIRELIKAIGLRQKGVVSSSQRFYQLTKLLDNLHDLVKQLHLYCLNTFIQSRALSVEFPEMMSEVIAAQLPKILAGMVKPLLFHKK
How it was run: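 Human T47D breast carcinoma cells; agonist mode; read-out is alkaline phosphatase activity; values are the average of at least duplicate determinations.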

[2] = molecular target: T2, Progesterone receptor (Homo sapiens, UniProt P06401); assay: (§1) Agonist activity at progesterone receptor expressed in T47D cells by alkaline phosphatase assay; assay type: functional, cell-based
T2 sequence (P06401 whole entry): T1 sequence (whole entry)
How it was run: (§2)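 Human T47D breast carcinoma cells; alkaline phosphatase activity measured. EC50 is the concentration giving 50% effect; efficacy shown in parentheses. Average of at least duplicate determinations.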

[3] = molecular target: T1, Progesterone receptor (Homo sapiens); assay: (§3) Antagonist activity at progesterone receptor expressed in T47D cells assessed as inhibition of progesterone-induced alkaline phosphatase activity; assay type: functional, cell-based; conditions: for inhibition: concentration not given here
How it was run: (§4)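 Human T47D breast carcinoma cells stimulated with 1 nM progesterone; compound inhibition of induced alkaline phosphatase activity. IC50 is 50% inhibition. Average of at least duplicate determinations.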

[4] = molecular target: T2, Progesterone receptor; assay: as §3; assay type: functional, cell-based; how it was run: as §4
[5] = tested on: Cynomolgus monkey; assay: Inhibition of ovulation-induced progesterone levels in po dosed cynamologous monkey; assay type: functional, Macaca fascicularis
How it was run: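 Cynomolgus monkeys dosed orally once daily from day 2 to 28 of the menstrual cycle; vehicle 2% Tween 80/0.5% methylcellulose. Serum progesterone sampled three times weekly until the next menses. Ovulation inferred from the progesterone pattern.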

[6] = molecular target: T2, Progesterone receptor; assay: Binding affinity to cytosolic PR in T47D cells by competition binding assay; assay type: cell-based
[7] = molecular target: T3, Glucocorticoid receptor (Homo sapiens, UniProt P04150); assay: Agonist activity at glucocorticoid receptor expressed in L929 cells by HRE-tk luciferase assay
T3 sequence (P04150 whole entry): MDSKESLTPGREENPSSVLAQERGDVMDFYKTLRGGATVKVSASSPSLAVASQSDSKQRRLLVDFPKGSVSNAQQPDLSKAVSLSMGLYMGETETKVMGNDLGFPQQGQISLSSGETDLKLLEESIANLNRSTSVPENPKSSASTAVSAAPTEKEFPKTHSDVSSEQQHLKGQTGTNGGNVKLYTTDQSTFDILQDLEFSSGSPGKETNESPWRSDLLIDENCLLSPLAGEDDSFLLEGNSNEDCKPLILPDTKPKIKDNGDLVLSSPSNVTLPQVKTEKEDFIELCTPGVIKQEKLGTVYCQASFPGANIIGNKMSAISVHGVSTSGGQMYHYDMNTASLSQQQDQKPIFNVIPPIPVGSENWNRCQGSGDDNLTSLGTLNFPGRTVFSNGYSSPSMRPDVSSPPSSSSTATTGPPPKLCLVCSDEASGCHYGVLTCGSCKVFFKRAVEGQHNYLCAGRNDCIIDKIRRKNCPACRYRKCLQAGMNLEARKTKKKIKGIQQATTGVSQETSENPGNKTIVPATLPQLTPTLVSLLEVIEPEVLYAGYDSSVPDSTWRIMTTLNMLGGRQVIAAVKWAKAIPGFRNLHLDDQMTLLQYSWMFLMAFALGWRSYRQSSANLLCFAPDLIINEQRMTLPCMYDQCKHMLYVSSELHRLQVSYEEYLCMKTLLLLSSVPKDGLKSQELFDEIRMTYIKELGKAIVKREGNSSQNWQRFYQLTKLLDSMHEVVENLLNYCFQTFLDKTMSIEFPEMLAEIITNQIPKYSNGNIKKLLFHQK

[8] = molecular target: T4, Androgen receptor (Homo sapiens, UniProt P10275); assay: Antagonist activity at androgen receptor expressed in mouse fibroblast L929 cells by HRE-tk luciferase assay
T4 sequence (P10275 whole entry): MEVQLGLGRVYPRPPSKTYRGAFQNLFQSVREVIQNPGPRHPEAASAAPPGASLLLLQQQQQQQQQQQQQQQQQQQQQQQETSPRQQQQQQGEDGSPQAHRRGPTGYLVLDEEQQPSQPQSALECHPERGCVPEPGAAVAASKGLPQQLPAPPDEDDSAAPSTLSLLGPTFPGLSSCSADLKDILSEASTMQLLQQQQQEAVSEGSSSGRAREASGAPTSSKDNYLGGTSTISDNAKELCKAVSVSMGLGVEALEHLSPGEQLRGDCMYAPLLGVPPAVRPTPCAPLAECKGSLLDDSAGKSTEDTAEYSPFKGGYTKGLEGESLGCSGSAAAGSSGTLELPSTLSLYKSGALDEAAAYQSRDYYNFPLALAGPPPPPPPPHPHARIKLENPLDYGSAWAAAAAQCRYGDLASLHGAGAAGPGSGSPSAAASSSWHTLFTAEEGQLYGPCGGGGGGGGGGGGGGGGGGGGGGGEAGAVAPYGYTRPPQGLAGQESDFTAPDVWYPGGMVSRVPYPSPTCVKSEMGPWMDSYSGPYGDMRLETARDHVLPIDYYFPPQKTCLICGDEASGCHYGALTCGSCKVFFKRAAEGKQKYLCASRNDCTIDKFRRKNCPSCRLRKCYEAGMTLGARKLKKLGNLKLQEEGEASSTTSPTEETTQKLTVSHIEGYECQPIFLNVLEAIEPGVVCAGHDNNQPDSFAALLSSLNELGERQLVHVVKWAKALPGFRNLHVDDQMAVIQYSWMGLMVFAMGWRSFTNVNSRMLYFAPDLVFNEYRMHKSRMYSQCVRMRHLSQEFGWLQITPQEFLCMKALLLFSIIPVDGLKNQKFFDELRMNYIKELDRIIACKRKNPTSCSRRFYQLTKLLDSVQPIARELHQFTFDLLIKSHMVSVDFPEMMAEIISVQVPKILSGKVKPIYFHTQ

[9] = Terminal half life in rat at 1 mg/kg, iv; assay type: ADME, organism-based; set-up: dose 1 mg/kg, route intravenous; conditions: in vivo
How it was run: (§5)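 Female rats, single dose of 1 mg/kg given as IV bolus or orally. AUC0–∞, clearance, volume of distribution and terminal half-life taken from the IV arm. Oral exposure gives AUC0–∞; bioavailability from oral versus IV exposure.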

[10] = AUC (0 to infinity) in rat at 1 mg/kg, po; assay type: ADME, organism-based; set-up: time infinity, dose 1 mg/kg, route oral; conditions: plasma; how it was run: as §5
[11] = AUC (0 to infinity) in rat at 1 mg/kg, iv; assay type: ADME, organism-based; set-up: time infinity, dose 1 mg/kg, route intravenous; conditions: plasma; how it was run: as §5
[12] = molecular target: T3, Glucocorticoid receptor; assay: Antagonist activity at glucocorticoid receptor expressed in L929 cells by HRE-tk luciferase assay
[13] = molecular target: T4, Androgen receptor; assay: Agonist activity at androgen receptor expressed in mouse fibroblast L929 cells by HRE-tk luciferase assay
[14] = tested on: Rattus norvegicus; assay: Effect on estrogen-induced synthesis of complement component C3 in po dosed Sprague-Dawley rat uterus epithelial cells; assay type: functional; conditions: Epithelial cell
How it was run: (§6)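 Adult ovariectomized Sprague–Dawley rats (60-day-old, surgery at least 8 days before dosing), groups of six, acclimated at least 72 h. Compound given once daily for 2 days, by sc injection or oral gavage, in 10% ethanol/corn oil. Ethinyl estradiol given orally on day 2. Uteri taken about 24 h later. C3 mRNA measured by Northern blot, normalized to 28S rRNA. Log-transformed ratios; Huber M-estimator.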

[15] = Bioavailability in rat at 1 mg/kg, po; assay type: ADME, organism-based; conditions: in vivo; how it was run: as §5
[16] = tested on: Rattus norvegicus; assay: Effect on uterine decidualization in po dosed ovariectomized Sprague-Dawley rat after 7 days; assay type: organism-based; conditions: 168 h
How it was run: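 Ovariectomized mature Sprague–Dawley rats (~60-day-old, 230 g), groups of 4–5, dosed once daily for 7 days by gavage. Half-log dose steps. One uterine horn decidually stimulated; the contralateral horn is the control. Horns weighed about 24 h after the last dose. D-horn/C-horn ratio log-transformed; Huber M-estimator; ANOVA and nonlinear dose–response fitting.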

[17] = Clearance in rat at 1 mg/kg, iv; assay type: ADME, organism-based; set-up: dose 1 mg/kg, route intravenous; conditions: in vivo; how it was run: as §5
[18] = Volume of distribution in rat at 1 mg/kg, iv; assay type: ADME, organism-based; set-up: dose 1 mg/kg, route intravenous; conditions: in vivo; how it was run: as §5
[19] = molecular target: T1, Progesterone receptor (Homo sapiens); assay: as §1; assay type: functional, cell-based; how it was run: as §2
[20] = tested on: Rattus norvegicus; assay: Effect on estrogen-induced synthesis of complement component C3 in sc dosed Sprague-Dawley rat uterus epithelial cells; assay type: functional, Epithelial cell; how it was run: as §6

Row | Structure (SMILES) | Efficacy [1] | EC50 [2] | Activity [3] | further results
1 | Cn1c(C#N)ccc1-c1ccc2[nH]c(=S)n(C3CCC3)c2c1 | 70% | 0.5 nM | inactive | –
2 | CCC(CC)n1c(=O)[nH]c2ccc(-c3ccc(C#N)n3C)cc21 | – | > 3000 nM | – | IC50 [4]: 11.7 nM
3 | CCC(CC)n1c(=S)[nH]c2ccc(-c3ccc(C#N)n3C)cc21 | 70% | 1 nM | inactive | –
4 | Cn1c(C#N)ccc1-c1ccc2c(c1)C(C)(C)OC(=S)N2 [TANAPROGET] | – | – | – | ED100 [5]: 0.01 mg/kg
5 | Cn1c(C#N)ccc1-c1ccc2[nH]c(=O)n(C3CCCC3)c2c1 | – | > 3000 nM | – | IC50 [6]: 26.2 nM
6 | Cn1c(C#N)ccc1-c1ccc2[nH]c(=S)n(C3CCCC3)c2c1 | 75% | 0.1 nM | inactive | EC50 [7]: > 10000 nM; IC50 [8]: 1000 nM; half-life [9]: 4.4 h; AUC(0-inf) [10]: 480 ng·h/mL; AUC(0-inf) [11]: 680 ng·h/mL; ED100 [5]: 0.03 mg/kg; IC50 [12]: 99 nM; EC50 [13]: > 10000 nM; ED50 [14]: 0.003 mg/kg; bioavailability [15]: 71%; IC50 [6]: 0.4 nM; ED50 [16]: 0.02 mg/kg; clearance [17]: 25 mL/min/kg; Vd [18]: 7.6 L/kg
7 | CC(=O)[C@H]1CC[C@H]2[C@@H]3CCC4=CC(=O)CC[C@]4(C)[C@H]3CC[C@]12C [PROGESTERONE] | – | – | inactive | –
8 | Cn1c(C#N)ccc1-c1ccc2[nH]c(=O)n(C3CCC3)c2c1 | – | > 3000 nM | – | –
9 | CCC(CC)n1c(=S)[nH]c2ccc(-c3ccc(F)c(Cl)c3)cc21 | – | – | – | Activity [19]: inactive; inhibition [3]: 60%; IC50 [4]: 33.7 nM
10 | CCC(CC)n1c(=S)[nH]c2ccc(-c3cc(F)cc(C#N)c3)cc21 | 70% | 270 nM | – | inhibition [3]: 50%; IC50 [4]: 3.6 nM
11 | Fc1ccc(-c2ccc3[nH]c(=S)n(C4CCCC4)c3c2)cc1F | 75% | 62.5 nM | inactive | –
12 | N#Cc1cc(F)cc(-c2ccc3[nH]c(=S)n(C4CCC4)c3c2)c1 | 60% | 2.7 nM | inactive | –
13 | CC(=O)O[C@]1(C(C)=O)CC[C@H]2[C@@H]3C[C@H](C)C4=CC(=O)CC[C@]4(C)[C@H]3CC[C@@]21C [MEDROXYPROGESTERONE ACETATE] | – | – | inactive | ED5 [20]: 0.03 mg/kg
14 | Fc1ccc(-c2ccc3[nH]c(=S)n(C4CCCC4)c3c2)cc1Cl | 55% | 49.3 nM | inactive | –
